{"data": "Assay results of several laboratories", "KIT": "Mast/stem cell growth factor receptor Kit (KIT, Homo sapiens, UniProt P10721)", "note": "Protocols differ between the studies behind these lines."}
{"SMILES": "CN1CCN(c2ccc(Nc3ncc4cc(C#N)c(=O)n(C5CCCC5)c4n3)cc2)CC1", "target": "KIT", "effect on": "enzyme activity", "action": "inhibitor", "endpoint": "IC50", "result": "42 nM"}
{"SMILES": "COc1ccc2c(Oc3ccc4c(C(=O)Nc5ccccc5N)cccc4c3)ccnc2c1", "target": "KIT", "effect on": "enzyme activity", "action": "inhibitor", "endpoint": "IC50", "result": "4 nM"}
{"SMILES": "CCN1CCN(Cc2ccc(C(=O)Nc3ccc(C)c(Oc4ccc5c(c4)CC(=O)N5)c3)cc2C(F)(F)F)CC1", "target": "KIT", "effect on": "enzyme activity", "action": "inhibitor", "endpoint": "IC50", "result": "> 10000 nM"}
{"SMILES": "CN(C)c1ccc(C=C2C(=O)Nc3ccccc32)cc1", "target": "KIT", "effect on": "enzyme activity", "action": "inhibitor", "method": "radiometric", "endpoint": "IC50", "result": "84 nM"}
{"SMILES": "Cc1ccc(NC(=O)c2ccc(CN3CCS(=N)(=O)CC3)cc2)cc1Nc1nccc(-c2cccnc2)n1", "target": "KIT", "effect on": "binding", "method": "competition with immobilised ligand", "endpoint": "Kd", "result": "11 nM"}
{"SMILES": "C=CC(=O)Nc1cccc(CN2C(=O)N(c3c(Cl)c(OC)cc(OC)c3Cl)Cc3cnc(NCCCCN(CC)CC)nc32)c1", "target": "KIT", "effect on": "binding", "method": "competition with immobilised ligand", "endpoint": "Kd", "result": "420 nM"}
{"SMILES": "CNC(=O)c1cc2c(Oc3ccc(NC(=O)C4(C(=O)Nc5ccc(F)cc5)CC4)cc3)ccnc2cc1OC", "target": "Mast/stem cell growth factor receptor Kit (KIT, Homo sapiens, UniProt P10721, V560G)", "effect on": "enzyme activity", "action": "inhibitor", "method": "radiometric", "endpoint": "IC50", "result": "15 nM"}
{"SMILES": "Cc1cnc(-c2ccc(-c3ccc(NC(=O)Nc4c(F)cc(F)cc4F)cc3F)c3c2C(=O)NC3)[nH]1", "target": "KIT", "effect on": "enzyme activity", "action": "inhibitor", "endpoint": "IC50", "result": "29.8 nM"}
